In brackets after ≈: the same amount, converted by molar mass. Activity calls are given as the source filed them. The rule behind the calls is not given here.
Tests used:
[1] = Stability in rat plasma assessed as half life of hydrolysis; format: ADME, cell-free
Procedure, shortened: (§1)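 Enzymatic hydrolysis in 80% rat plasma or 80% human plasma at 37 °C. t1/2 taken from first-order kinetic plots. Values are means of three experiments with SEM.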

[2] = Cell cycle arrest in human SKOV cells assessed as decrease in S phase accumulation at 50 uM after 12 hrs by flow cytometry; format: functional, cell-based
Procedure, shortened: (§2)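 SK-OV ovarian carcinoma cells exposed for 12 h to drug at 50 or 150 μM with 0.01% DMSO present. Cells stained with propidium iodide and analysed by flow cytometry for G1, S and G2 distribution. Values are means ± SEM of three independent experiments.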

[3] = Cytotoxicity against human SKOV cells at 300 uM after 12 hrs; format: functional
Procedure, shortened: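 SK-OV ovarian carcinoma cells treated for 12 h at 50, 150 or 300 μM drug with 0.01% DMSO present. Cell viability read out as % inhibition.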

[4] = Cell cycle arrest in human SKOV cells assessed as accumulation at G1 phase at 150 uM after 12 hrs by flow cytometry; format: functional, cell-based; procedure, shortened: as §2
[5] = Stability in human plasma assessed as half life of hydrolysis; format: ADME, cell-free; procedure, shortened: as §1
PC-3 = assay: Growth inhibition of human PC3 cells by SRB assay; format: functional
Procedure, shortened: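 Human PC-3 prostate cancer cells tested by sulforhodamine B assay following the NCI protocol. Concentrations went up to 100 μM, and GI50 was derived.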

[6] = Solubility in water; format: physicochemical; details: for solubility: water
[7] = Partition coefficient, log P of the compound; format: physicochemical; details: octanol/water
[8] = Cell cycle arrest in human SKOV cells assessed as decrease in S phase accumulation at 150 uM after 12 hrs by flow cytometry; format: functional, cell-based; procedure, shortened: as §2
[9] = Chemical stability assessed as half life of hydrolysis at pH 7.4; format: physicochemical; details: buffer
Procedure, shortened: (§3)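 Non-enzymatic chemical hydrolysis of the prodrugs in buffer at pH 1.3 (simulated gastric conditions) and in phosphate buffer at pH 7.4, at 37 °C. Followed for up to 120 h. First-order kinetic plots gave Kobs and t1/2. Values are means of three experiments with SEM.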

[10] = Chemical stability assessed as half life of hydrolysis at pH 1.3; format: physicochemical; details: buffer; procedure, shortened: as §3

Compound: O=C(OC[C@H]1OC(O)[C@H](O)[C@@H](O)[C@H]1O)c1nn(Cc2cc(Cl)cc(Cl)c2)c2ccccc12 (stereo not given in full)
- half-life [1]: 0.995 h
- Activity [2]: Active
- inhibition at 300 µM [3]: 60%
- Activity [4]: Active
- half-life [5]: 2.06 h
- GI50 (PC-3): 3.16 µM
- solubility [6]: 84.3 µg/mL (≈ 174 µM)
- logP [7]: 2.54
- Activity [8]: Active
- half-life [9]: 114 h
- half-life [10]: > 120 h

Compound: O=C(OC[C@@H](O)[C@H](O)CO)c1nn(Cc2cc(Cl)cc(Cl)c2)c2ccccc12
- solubility [6]: 1.2 µg/mL (≈ 2.82 µM)
- logP [7]: 3.04

Compound: O=C(OC[C@H]1O[C@@H](O)[C@H](O)[C@H]1O)c1nn(Cc2cc(Cl)cc(Cl)c2)c2ccccc12
- solubility [6]: 1.3 µg/mL (≈ 2.87 µM)
- logP [7]: 3.4

Compound: O=C(OCC(O)CO)c1nn(Cc2cc(Cl)cc(Cl)c2)c2ccccc12 (stereo not given)
- solubility [6]: 0.51 µg/mL (≈ 1.29 µM)
- logP [7]: 3.96

Compound: O=C(O[C@@H]1[C@@H](O)[C@H](O)O[C@H](CO)[C@H]1O)c1nn(Cc2cc(Cl)cc(Cl)c2)c2ccccc12
- half-life [1]: 0.534 h
- half-life [5]: 0.711 h
- solubility [6]: 118 µg/mL (≈ 245 µM)
- logP [7]: 2.19
- half-life [9]: 44.1 h
- half-life [10]: > 120 h

Compound: O=C(O[C@@H]([C@H](O)[C@H](O)CO)[C@H](O)CO)c1nn(Cc2cc(Cl)cc(Cl)c2)c2ccccc12
- half-life [1]: 2.17 h
- inhibition at 300 µM [3]: 30%
- half-life [5]: 6 h
- GI50 (PC-3): 3.16 µM
- solubility [6]: 137 µg/mL (≈ 283 µM)
- logP [7]: 2.55
- half-life [9]: 80.7 h
- half-life [10]: > 120 h

Compound: O=C(OC[C@@H](O)[C@H](O)COC(=O)c1nn(Cc2cc(Cl)cc(Cl)c2)c2ccccc12)c1nn(Cc2cc(Cl)cc(Cl)c2)c2ccccc12
- Activity ([6]; buffer): Not Active

Compound: O=C(O)c1nn(Cc2ccc(Cl)cc2Cl)c2ccccc12 [LONIDAMINE]
- Activity (PC-3): inactive
- solubility [6]: 17 µg/mL (≈ 52.9 µM)
- logP [7]: 1.3

From ChEMBL document CHEMBL1144682, “Glycosyl and polyalcoholic prodrugs of lonidamine” (Bioorg Med Chem Lett, 2008)
